The source made the active and inactive calls. The calls are words filed in the database; no cut-off is given here.
How the values were obtained:
Format in all cases: functional, cell-based
[1] = target: T1, Urotensin-2 receptor (Homo sapiens) (UniProt Q9UKP6); assay: Agonist activity against human urotensin 2 receptor expressed in […] cells assessed as beta-galactosidase activity after 5 days by R-SAT assay relative to Urotensin-2
T1 sequence (whole entry): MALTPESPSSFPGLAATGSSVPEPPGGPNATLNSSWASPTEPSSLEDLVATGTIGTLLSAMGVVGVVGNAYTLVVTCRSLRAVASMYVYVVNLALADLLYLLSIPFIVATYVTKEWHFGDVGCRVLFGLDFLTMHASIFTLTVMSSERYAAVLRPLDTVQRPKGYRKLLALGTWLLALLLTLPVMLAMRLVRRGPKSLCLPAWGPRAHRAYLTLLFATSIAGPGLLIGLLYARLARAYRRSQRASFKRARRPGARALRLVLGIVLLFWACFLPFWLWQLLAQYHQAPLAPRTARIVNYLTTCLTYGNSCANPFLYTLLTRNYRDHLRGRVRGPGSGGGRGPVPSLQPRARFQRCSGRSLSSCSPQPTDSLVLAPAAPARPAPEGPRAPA
How it was run: (§1)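 R-SAT in NIH-3T3 cells grown to 80% confluence in DMEM with 10% bovine calf serum, then transfected for 18 h with human UII receptor plus a β-galactosidase marker. Cells were frozen and thawed into DMEM with 0.4% calf serum and 30% UltraCulture, then incubated with compound for 5 days in 5% CO₂. Reporter read at 420 nm. Eight doses in triplicate, 2–5 EC₅₀ determinations, reported as mean ± SD; efficacy normalized to UII = 100%.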

Urotensin-2 receptor = target: T2, Urotensin-2 receptor (Homo sapiens, UniProt Q9UKP6); assay: (§2) Agonist activity against human urotensin 2 receptor expressed in […] cells assessed as beta-galactosidase activity after 5 days by R-SAT assay; how it was run: as §1
T2 sequence (Q9UKP6 whole entry): T1 sequence (whole entry)

[2] = target: T1, Urotensin-2 receptor (Homo sapiens); assay: as §2; how it was run: as §1
[3] = target: Somatostatin receptor type 4 (Homo sapiens) (UniProt P31391); assay: Agonist activity against human SST4 receptor expressed in […] cells assessed as beta-galactosidase activity at 3 uM after 5 days by R-SAT assay
[4] = target: Somatostatin receptor type 1 (Homo sapiens) (UniProt P30872); assay: Agonist activity against human SST1 receptor expressed in […] cells assessed as beta-galactosidase activity at 3 uM after 5 days by R-SAT assay
Somatostatin receptor type 1 (Homo sapiens), sequence (P30872 whole entry): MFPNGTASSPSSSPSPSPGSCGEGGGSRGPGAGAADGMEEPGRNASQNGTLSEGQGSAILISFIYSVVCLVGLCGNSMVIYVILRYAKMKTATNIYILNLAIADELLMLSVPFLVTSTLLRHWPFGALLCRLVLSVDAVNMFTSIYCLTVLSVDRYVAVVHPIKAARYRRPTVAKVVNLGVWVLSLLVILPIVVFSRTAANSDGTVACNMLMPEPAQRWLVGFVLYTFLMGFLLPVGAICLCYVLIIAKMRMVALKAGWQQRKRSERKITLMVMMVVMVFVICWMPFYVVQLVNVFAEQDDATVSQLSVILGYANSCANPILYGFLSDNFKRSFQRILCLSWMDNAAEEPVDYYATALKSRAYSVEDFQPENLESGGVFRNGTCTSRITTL

Somatostatin receptor type 4 (Homo sapiens), sequence (P31391 whole entry): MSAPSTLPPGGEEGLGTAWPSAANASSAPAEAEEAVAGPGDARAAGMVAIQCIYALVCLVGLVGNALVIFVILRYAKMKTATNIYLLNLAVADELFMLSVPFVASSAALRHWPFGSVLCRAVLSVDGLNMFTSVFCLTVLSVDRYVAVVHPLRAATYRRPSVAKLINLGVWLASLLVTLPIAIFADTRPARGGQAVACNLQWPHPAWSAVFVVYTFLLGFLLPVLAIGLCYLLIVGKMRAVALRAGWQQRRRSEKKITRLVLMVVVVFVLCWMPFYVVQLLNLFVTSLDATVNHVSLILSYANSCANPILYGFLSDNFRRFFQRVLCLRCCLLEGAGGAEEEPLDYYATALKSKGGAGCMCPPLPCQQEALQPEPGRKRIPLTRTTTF

SMILES | Efficacy [1] | EC50 (Urotensin-2 receptor) | pEC50 [2] | Activity [3] | Activity [4]
C=CCN(CC=C)c1cccc(C2(CCN(C)C)Cc3ccccc3C(=O)O2)c1 (stereo unspecified) | 55% | 2.4 µM |  |  | 
C[N+](C)(C)CCC1(c2ccc(Cl)cc2)Cc2ccccc2C(=O)O1 (stereo unspecified) | 118% | 3.8 µM |  |  | 
CN(C)CCC1(c2ccc(Cl)cc2)Cc2cc(-c3ccccc3)ccc2C(=O)O1 (stereo unspecified) | inactive |  | inactive |  | 
CN(C)CCC1(c2ccc(Cl)cc2)Cc2ccc3ccccc3c2C(=O)O1 (stereo unspecified) | 124% | 1.15 µM |  |  | 
CN(C)CCC1(c2ccc(Oc3ccccc3)cc2)Cc2ccccc2C(=O)O1 (stereo unspecified) | 54% | 1.15 µM |  |  | 
CN(C)CCC1(c2ccc(C#Cc3ccccc3)cc2)Cc2ccccc2C(=O)O1 (stereo unspecified) | inactive |  | inactive |  | 
C=CCN(C)CCC1(c2ccc(Cl)cc2)Cc2ccccc2C(=O)O1 (stereo unspecified) | 77% | 4.17 µM |  |  | 
CN(C)CCC1(c2ccc(Cl)cc2)Cc2ccccc2C(=O)N1C (stereo unspecified) | 152% | 2.29 µM |  |  | 
C=CCN(CC=C)c1ccc(C2(CCN(C)C)Cc3ccccc3C(=O)O2)cc1 (stereo unspecified) | inactive |  | inactive |  | 
COc1cc(OC)cc(C2(CCN(C)C)Cc3cc(C)c(C)cc3C(=O)O2)c1 (stereo unspecified) | 156% | 5.25 µM |  |  | 
COc1ccc2c(c1C)CC(CCN(C)C)(c1ccc(Cl)cc1)OC2=O (stereo unspecified) | 118% | 1.74 µM |  |  | 
CN(C)CCC1(c2cccc(-c3ccccc3)c2)Cc2ccccc2C(=O)O1 (stereo unspecified) | 50% | 1.41 µM |  |  | 
CN(C)CCC1(c2ccc(-c3ccccc3)cc2)Cc2ccccc2C(=O)O1 (stereo unspecified) | inactive |  | inactive |  | 
CC(C)N1C(=O)c2ccccc2CC1(CCN(C)C)c1ccc(Cl)cc1 (stereo unspecified) | 145% | 2.24 µM |  |  | 
CNCCC1(c2ccc(Cl)cc2)Cc2ccccc2C(=O)O1 (stereo unspecified) | 46% | 1.95 µM |  |  | 
COc1cccc2c1CC(CCN(C)C)(c1ccc(Cl)cc1)N(C)C2=O (stereo unspecified) | 151% | 1.17 µM |  |  | 
CN(C)CCC1(c2cccc(Br)c2)Cc2ccccc2C(=O)O1 (stereo unspecified) | 68% | 2.95 µM |  |  | 
COc1cccc(C2(CCN(C)C)Cc3cc(C)c(C)cc3C(=O)O2)c1 (stereo unspecified) | 149% | 2.88 µM |  |  | 

Other lines, results leading:

Efficacy [1] | EC50 (Urotensin-2 receptor) | pEC50 [2] | Activity [3] | Activity [4] | SMILES
49% | 0.263 µM |  |  |  | Cc1cc2c(cc1C)CC(CCN(C)C)(c1ccc3ccccc3c1)OC2 (stereo unspecified)
132% | 0.724 µM |  |  |  | C=CCN(CC=C)c1ccc2c(c1)CC(CCN(C)C)(c1ccc(Cl)cc1)OC2=O (stereo unspecified)
126% | 0.148 µM |  |  |  | Cc1cc2c(cc1C)C(=O)OC(CCN(C)C)(c1ccc3ccccc3c1)C2 (stereo unspecified)
172% | 0.676 µM |  |  |  | CN(C)CCC1(c2ccc(Cl)c(Cl)c2)Cc2ccccc2C(=O)O1 (stereo unspecified)
98% | 0.0513 µM |  | 31% | inactive | Cc1cc2c(cc1C)C(=O)OC(CCN(C)C)(c1ccc(Cl)c(Cl)c1)C2 (stereo unspecified)
165% | 0.955 µM |  |  |  | COc1ccc2c(c1)CC(CCN(C)C)(c1ccc(Cl)cc1)OC2=O (stereo unspecified)
127% | 0.933 µM |  |  |  | CN(C)CCC1(c2ccc(Br)cc2)Cc2ccccc2C(=O)O1 (stereo unspecified)
110% | 0.501 µM |  |  |  | CN(C)CCC1(c2ccc(Cl)cc2)Cc2ccccc2CO1 (stereo unspecified)
47% | 0.692 µM |  |  |  | Cc1cc2c(cc1C)CC(CCN(C)C)(c1ccc(Cl)cc1)OC2 (stereo unspecified)

— ChEMBL document CHEMBL1177636, “Optimization of isochromanone based urotensin II receptor agonists” (Bioorg Med Chem, 2010)
